Here are results for two molecules from ChEMBL document CHEMBL4414562, “Discovery of the First in Vivo Active Inhibitors of the Soluble Epoxide Hydrolase Phosphatase Domain” (J Med Chem, 2019).

Active and inactive are the calls of the source. The calls are words filed in the database; no cut-off is given here. Where only a bound is given, the exact number is not on record here.

For assay [1], the target named is T1, Peroxisome proliferator-activated receptor gamma (Homo sapiens) (UniProt P37231).
T1 sequence (whole entry): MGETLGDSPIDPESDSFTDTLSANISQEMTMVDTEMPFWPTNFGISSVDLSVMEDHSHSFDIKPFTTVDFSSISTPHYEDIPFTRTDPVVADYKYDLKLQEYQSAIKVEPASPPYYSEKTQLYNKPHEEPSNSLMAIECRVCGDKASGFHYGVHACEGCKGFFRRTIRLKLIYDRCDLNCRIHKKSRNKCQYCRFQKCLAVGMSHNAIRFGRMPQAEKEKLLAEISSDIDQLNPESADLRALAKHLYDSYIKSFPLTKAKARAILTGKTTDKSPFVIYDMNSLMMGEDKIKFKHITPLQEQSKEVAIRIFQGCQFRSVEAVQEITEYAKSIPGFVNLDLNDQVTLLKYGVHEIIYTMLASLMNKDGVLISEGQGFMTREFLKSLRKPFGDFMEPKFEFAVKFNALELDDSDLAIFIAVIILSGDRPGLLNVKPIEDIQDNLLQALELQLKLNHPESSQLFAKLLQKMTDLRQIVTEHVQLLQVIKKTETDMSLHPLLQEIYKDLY
The assay is described as follows: Activation of Gal4-fused human PPARgamma LBD transfected in HEK293T cells at 10 uM after 12 to 14 hrs by luciferase reporter gene assay. It counts as cell-based. A digest of the protocol:
(§1)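 Gal4–human nuclear receptor LBD fusion (pFA-CMV-hNR-LBD) co-transfected with pFR-Luc and pRL-SV40 (Lipofectamine LTX) into HEK293T cells seeded the day before. 5 h post-transfection, compound added in Opti-MEM with 0.1% DMSO and incubated 12−14 h. Dual-Glo firefly/Renilla luciferase read. Activation expressed relative to reference agonist at 1 μM. Triplicates, ≥3 independent experiments.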
Background: In a reporter assay the amount or activity of a reporter protein is the signal.

Assay [2] concerns the target T2, Bifunctional epoxide hydrolase 2 (Mus musculus, UniProt P34914).
T2 sequence (P34914 whole entry): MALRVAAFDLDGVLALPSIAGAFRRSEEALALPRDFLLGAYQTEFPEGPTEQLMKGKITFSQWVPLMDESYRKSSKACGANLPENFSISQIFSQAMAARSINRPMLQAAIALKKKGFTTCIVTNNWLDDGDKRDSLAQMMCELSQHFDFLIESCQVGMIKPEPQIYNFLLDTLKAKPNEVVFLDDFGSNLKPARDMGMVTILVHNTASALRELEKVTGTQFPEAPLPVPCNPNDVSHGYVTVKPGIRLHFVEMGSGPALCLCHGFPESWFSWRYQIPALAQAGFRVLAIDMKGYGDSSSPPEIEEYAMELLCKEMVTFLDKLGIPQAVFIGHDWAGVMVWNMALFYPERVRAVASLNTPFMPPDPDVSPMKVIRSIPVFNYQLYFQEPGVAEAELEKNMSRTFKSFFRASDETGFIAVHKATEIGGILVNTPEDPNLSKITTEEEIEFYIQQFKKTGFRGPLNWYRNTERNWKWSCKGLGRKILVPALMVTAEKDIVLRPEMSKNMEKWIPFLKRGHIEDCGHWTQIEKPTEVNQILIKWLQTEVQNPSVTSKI
The assay is described as follows: Inhibition of phosphatase activity of full length mouse soluble epoxide hydrolase pre-incubated for 30 mins before FDP substrate addition by fluorescence based assay.

Assay [3] is described as follows: Inhibition of hexa-His-tagged human soluble epoxide hydrolase N-terminal phosphatase domain expressed in Escherichia coli BL21(DE3) pre-incubated for 30 mins before FDP substrate addition by fluorescence based assay.
Assay [4] addresses T3, Peroxisome proliferator-activated receptor delta (Homo sapiens) (UniProt Q03181).
T3 sequence (whole entry): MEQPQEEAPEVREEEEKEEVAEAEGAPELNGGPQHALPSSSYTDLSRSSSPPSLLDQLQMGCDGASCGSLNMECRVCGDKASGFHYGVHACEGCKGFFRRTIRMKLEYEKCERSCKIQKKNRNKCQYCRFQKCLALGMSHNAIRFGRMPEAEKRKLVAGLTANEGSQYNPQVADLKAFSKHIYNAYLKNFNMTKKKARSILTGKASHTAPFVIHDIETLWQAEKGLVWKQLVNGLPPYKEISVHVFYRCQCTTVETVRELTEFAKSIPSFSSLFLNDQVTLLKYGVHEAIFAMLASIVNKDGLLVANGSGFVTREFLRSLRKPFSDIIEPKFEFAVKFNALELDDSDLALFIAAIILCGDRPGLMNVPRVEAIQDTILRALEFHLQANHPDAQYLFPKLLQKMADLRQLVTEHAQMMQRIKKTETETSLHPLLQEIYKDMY
In words: Activation of Gal4-fused human PPARbeta/delta LBD transfected in HEK293T cells at 10 uM after 12 to 14 hrs by luciferase reporter gene assay. In kind it is cell-based. A digest of the protocol: as §1

Assay [5] addresses T4, Retinoic acid receptor RXR-alpha (Homo sapiens) (UniProt P19793).
T4 sequence (whole entry): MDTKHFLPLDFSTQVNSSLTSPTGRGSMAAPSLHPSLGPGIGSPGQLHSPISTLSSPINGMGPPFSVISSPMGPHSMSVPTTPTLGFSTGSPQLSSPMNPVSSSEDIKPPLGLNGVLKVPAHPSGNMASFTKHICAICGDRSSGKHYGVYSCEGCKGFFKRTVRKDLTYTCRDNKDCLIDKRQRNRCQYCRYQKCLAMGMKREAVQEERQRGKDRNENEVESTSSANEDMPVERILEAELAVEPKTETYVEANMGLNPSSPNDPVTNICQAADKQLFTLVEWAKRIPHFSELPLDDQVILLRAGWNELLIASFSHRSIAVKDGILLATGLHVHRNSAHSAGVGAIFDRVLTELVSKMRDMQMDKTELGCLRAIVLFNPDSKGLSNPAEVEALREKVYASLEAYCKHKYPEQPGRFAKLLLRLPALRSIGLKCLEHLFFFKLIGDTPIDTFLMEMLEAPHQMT
The assay is described as follows: Activation of Gal4-fused human RXRalpha LBD transfected in HEK293T cells at 10 uM after 12 to 14 hrs by luciferase reporter gene assay. It counts as cell-based. A digest of the protocol: as §1

One may read the IC50 as the concentration at which inhibition is half-maximal. Read a low IC50 as higher potency. For `O=C(O)CCCc1nc(-c2ccc(Cl)c(Cl)c2)c(-c2ccccc2)o1`, the Activity in assay [1] is 29%; in assay [5], 77%. For the same molecule, the IC50 in assay [2] was above 30 µM; in assay [3], 0.058 µM. Also, the outcome in assay [4] was inactive.

Take `O=C(O)CCc1nc(-c2ccccc2)c(-c2ccccc2)o1` [OXAPROZIN]: the outcome in assay [1] and in assay [4] was inactive. In addition, the IC50 in assay [2] was 35.5 µM; in assay [3] it was 5 µM. For the same molecule, in assay [5], the Activity amounted to 14.4%.
